Active and inactive are the calls of the source.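 How the source made its calls, unless noted: active means viability at or below 10% of carrier control in both of two separate runs; inconclusive means viability at or below 10% in only one of the two runs; inactive means the rest.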
Experiments:
[1] = Her2 expression decrease, cell viability multiplex – SKBR3 breast tumor cells, AlphaScreen, ATP viability, primary screen (AID 461;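 active means Her2 level under about 52% in both replicate screens, with viability over 70% of control, limit read from the data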;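 on Her2 level: lower value means less Her2 protein in the cells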;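 on viability: percent of carrier control wells set as 100% viability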); settings: SKBR3 Her2 protein level, 18-24 h, measured here: SKBR3 viability, ATP luminescence, at 10 µM
[2] = target: Receptor tyrosine-protein kinase erbB-2 (Homo sapiens) (UniProt P04626); assay: as above; settings: 18-24 h, at 10 µM, stronger effect = lower value
[3] = reduced viability of SK-BR-3 breast cancer cells – cell-based, 24 h, human, pilot screen (AID 572); settings: SK-BR-3 viability, CellTiter-Glo luminescence, at 10 µM, stronger effect = lower value;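 further: compound exposure lasted between 18 and 24 h rather than exactly 24 h; 100% = carrier-treated control wells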
[4] = HUVEC growth inhibition – cell-based, human, primary screen (AID 575;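 active means viability at or below 30% in both replicate assays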;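 further: 100% = median of untreated cell wells with 0.1% DMSO on each plate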); settings: HUVEC proliferation, CellTiter-Glo luminescence, 72 h; at 10 µM; stronger effect = lower value
In short: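 Test system – primary HUVEC, no more than 12 passages · Dosing – one dose, 10 µM final, 0.1% DMSO · Times – 72 h treatment at 37 °C · Measured by – ATP-based CellTiter-Glo luminescent read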

[5] = H69AR cell proliferation blockers – human, duplicate replicates, primary screen (AID 580;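 active means viability at or under a set limit in both replicates, limit being median viability minus 3 SD, cut at about 48% in these data, passing the limit was not always enough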;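 further: 100% = mean luminescence of untreated wells and 0% = no signal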); settings: H69AR lung tumor cells viability, ATP luminescence, 72 h; at 10 µM; stronger effect = lower value
[6] = MRP1 drug-resistance reversers in H69AR cells – cell-based, doxorubicin co-treatment, pilot screen (AID 601;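 active means viability loss from added drug above about 55%, and viability with drug at most 40%, in both replicates, limit read from the data, passing the limit was not always enough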); settings: CellTiter-Glo, 72 h, at 10 µM; for differential viability (reversal): stronger effect = higher value
[7] = yeast transport mutant growth inhibition pilot in 384-well plates, post-Golgi transport modulator project (AID 636; in the data active means inhibition above about 31%); settings: absorbance 615 nm, about 18 h, stronger effect = higher value
[8] = growth suppression of yeast trafficking mutant, preliminary HTS, modulators of trafficking downstream of Golgi apparatus project, 1536-format plate, OD 615 nm (AID 637; in the data active means inhibition above about 30%); settings: yeast transport mutant growth, absorbance 615 nm, 18 h; stronger effect = higher value
[9] = H69AR cells + 2 uM doxorubicin, measured here: viability with 2 uM doxorubicin, stronger effect = lower value
[10] = H69AR cells, compound alone cytotoxicity

Chain of Receptor tyrosine-protein kinase erbB-2 (Homo sapiens) (P04626 whole entry, looked up): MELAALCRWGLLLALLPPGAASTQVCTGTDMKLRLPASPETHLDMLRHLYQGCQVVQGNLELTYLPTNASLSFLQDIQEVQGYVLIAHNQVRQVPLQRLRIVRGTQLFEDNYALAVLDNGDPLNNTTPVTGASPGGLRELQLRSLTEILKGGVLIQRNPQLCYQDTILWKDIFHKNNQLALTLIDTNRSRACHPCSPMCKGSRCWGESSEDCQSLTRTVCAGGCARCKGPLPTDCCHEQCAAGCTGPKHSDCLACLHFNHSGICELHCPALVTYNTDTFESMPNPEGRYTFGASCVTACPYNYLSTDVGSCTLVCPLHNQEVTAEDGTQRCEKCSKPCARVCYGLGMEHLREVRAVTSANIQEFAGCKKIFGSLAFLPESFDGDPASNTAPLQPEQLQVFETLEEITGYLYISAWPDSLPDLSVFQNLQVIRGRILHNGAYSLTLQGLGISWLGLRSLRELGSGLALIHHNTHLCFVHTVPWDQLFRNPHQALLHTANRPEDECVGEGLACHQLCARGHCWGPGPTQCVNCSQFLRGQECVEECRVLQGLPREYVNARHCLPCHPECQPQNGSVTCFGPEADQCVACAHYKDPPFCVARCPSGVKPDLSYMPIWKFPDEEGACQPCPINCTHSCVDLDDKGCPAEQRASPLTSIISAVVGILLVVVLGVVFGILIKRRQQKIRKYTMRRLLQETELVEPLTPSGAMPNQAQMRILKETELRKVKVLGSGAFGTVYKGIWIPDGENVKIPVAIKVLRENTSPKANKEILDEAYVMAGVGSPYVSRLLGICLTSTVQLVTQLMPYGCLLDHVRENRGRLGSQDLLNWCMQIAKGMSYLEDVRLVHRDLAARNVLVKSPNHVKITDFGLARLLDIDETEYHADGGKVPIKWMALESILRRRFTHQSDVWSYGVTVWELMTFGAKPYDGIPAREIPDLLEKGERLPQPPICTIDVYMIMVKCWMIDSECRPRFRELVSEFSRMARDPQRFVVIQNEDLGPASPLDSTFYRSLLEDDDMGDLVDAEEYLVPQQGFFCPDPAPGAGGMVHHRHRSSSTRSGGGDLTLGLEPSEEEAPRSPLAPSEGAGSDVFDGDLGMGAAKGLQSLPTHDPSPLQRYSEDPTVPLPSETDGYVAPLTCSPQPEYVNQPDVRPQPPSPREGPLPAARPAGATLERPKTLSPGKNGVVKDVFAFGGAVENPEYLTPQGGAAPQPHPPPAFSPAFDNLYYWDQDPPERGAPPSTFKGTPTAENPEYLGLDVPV

| Structure (SMILES) | viability [1] | Her2 level [2] | viability [3] | viability [4] | viability [5] | differential viability (reversal) ([6]; H69AR cells + 2 uM doxorubicin) | viability [6, 9] | viability [6, 10] | inhibition [7] | inhibition [8] |
| --- | --- | --- | --- | --- | --- | --- | --- | --- | --- | --- |
| CCNc1nc(OC)nc(Oc2ccc(=O)n(-c3ccccc3)n2)n1 | 96% | 86.5% (inactive) | 96% (inactive) | 106% (inactive) | 96.4% (inactive) | 10.6% (inactive) | 85.8% | 96.4% | -8.51% (inactive) | 2% (inactive) |
| CCOc1ccc(NC(=O)c2ccccc2O)cc1 | 87.5% | 87.5% (inactive) | 87.5% (inactive) | 90.4% (inactive) | 101% (inactive) | 10.1% (inactive) | 90.5% | 101% | -1.22% (inactive) | -2.7% (inactive) |
| Cc1csc(NC(=O)CCCSc2nc3ccccc3s2)n1 | 100% | 71% (inactive) | 100% (inactive) | 62.9% (inactive) | 96% (inactive) | 0.115% (inactive) | 95.9% | 96% | -5.87% (inactive) | 5.57% (inactive) |
| CCOC(=O)Cc1nn2c(=O)cc(C)nc2s1 | 116% | 111% (inactive) | 116% (inactive) | 102% (inactive) | 102% (inactive) | 2.55% (inactive) | 99.4% | 102% | -1.07% (inactive) | 1.64% (inactive) |
| COc1ccc(-c2[nH]nc3c2C(c2ccccc2OC(=O)N2CCOCC2)C(C#N)=C(N)O3)cc1 (stereo not given) | 120% | 85.5% (inactive) | 120% (inactive) | 96.2% (inactive) | 88.9% (inactive) | 1.89% (inactive) | 87% | 88.9% | -1.58% (inactive) | -1.45% (inactive) |
| O=C(CN1CCCC1)Nc1ccc(NC(=O)Nc2ccccc2)cc1 | 92.5% | 110% (inactive) | 92.5% (inactive) | 75.3% (inactive) | 95.3% (inactive) | 0.39% (inactive) | 94.9% | 95.3% | 0% (inactive) | -6.39% (inactive) |
| Cc1ccc(CNC(=O)CSc2n[nH]c(N)n2)cc1 | 100% | 99.5% (inactive) | 100% (inactive) | 82.3% (inactive) | 96.6% (inactive) | -1.86% (inactive) | 98.5% | 96.6% | 0.79% (inactive) | 5.9% (inactive) |
| CCCN(Cc1cc2ccc(C)cc2[nH]c1=O)C(=O)c1cccnc1 | 87% | 93% (inactive) | 87% (inactive) | 89.3% (inactive) | 87.4% (inactive) | -2.29% (inactive) | 89.7% | 87.4% | 0% (inactive) | -3.28% (inactive) |
| Cc1cc2ncn(N)c2cc1C | 99.5% | 84% (inactive) | 99.5% (inactive) | 101% (inactive) | 98.8% (inactive) | 0.485% (inactive) | 98.3% | 98.8% | -7.7% (inactive) | 1.83% (inactive) |
| Nc1scc(-c2ccncc2)c1Cl | 90.5% | 77.5% (inactive) | 90.5% (inactive) | 83.5% (inactive) | 96.2% (inactive) | 8.54% (inactive) | 87.7% | 96.2% | -5.07% (inactive) | -3.49% (inactive) |
| Nc1c(Sc2ccccc2)c(=O)[nH]c(=O)n1Cc1ccccc1 | 90.5% | 104% (inactive) | 90.5% (inactive) | 109% (inactive) | 102% (inactive) | 8.38% (inactive) | 93.2% | 102% | -5.14% (inactive) | -6% (inactive) |
| O=C(c1ccco1)N1CCN(C(=O)C2CCN(S(=O)(=O)c3cccc4nsnc34)CC2)CC1 | 98.5% | 102% (inactive) | 98.5% (inactive) | 104% (inactive) | 83.5% (inactive) | 8.47% (inactive) | 75% | 83.5% | -4.27% (inactive) | -1.48% (inactive) |
| Cc1ccccc1NC(=O)c1c(F)c(F)c(F)c(F)c1F | 90.5% | 98% (inactive) | 90.5% (inactive) | 103% (inactive) | 88.9% (inactive) | 2.94% (inactive) | 86% | 88.9% | -5.13% (inactive) | 4.1% (inactive) |
| COC(=O)c1sc(N)c(C(=O)OC)c1CSc1nc2sc3c(c2c(=O)n1C)CCC3 | 88% | 103% (inactive) | 88% (inactive) | 81.5% (inactive) | 62.3% (inactive) | 8.74% (inactive) | 53.5% | 62.3% | -2.84% (inactive) | 2.62% (inactive) |
| CCCOc1cc(C)c(S(=O)(=O)N2CCN(C)CC2)cc1C | 89% | 99% (inactive) | 89% (inactive) | 104% (inactive) | 95.2% (inactive) | 2.26% (inactive) | 92.9% | 95.2% | -1.58% (inactive) | 5.41% (inactive) |
| c1ccc2c(c1)CC(N1CCCCC1)c1ccccc1N2 (stereo not given) | 79.5% | 91% (inactive) | 79.5% (inactive) | 90.1% (inactive) | 91.5% (inactive) | 4.69% (inactive) | 86.8% | 91.5% | -1.82% (inactive) | -3.93% (inactive) |
| Nc1nc(C2C(=O)CCCC2=O)cs1 | 97.5% | 99.5% (inactive) | 97.5% (inactive) | 102% (inactive) | 103% (inactive) | 5.64% (inactive) | 97.6% | 103% | -2.89% (inactive) | 4.1% (inactive) |
| COc1ccccc1OCC(=O)NCC1CCCCC1 | 94.5% | 114% (inactive) | 94.5% (inactive) | 93.2% (inactive) | 109% (inactive) | 23.4% (inactive) | 85.2% | 109% | -3.29% (inactive) | -9.33% (inactive) |
| C/C(=C(\C#N)C(=O)NCCCN1CCOCC1)N(C)C | 96.5% | 106% (inactive) | 96.5% (inactive) | 95.2% (inactive) | 102% (inactive) | 8.58% (inactive) | 93.1% | 102% | -1.58% (inactive) | 5.57% (inactive) |
| CC(C)(C)C(=O)/C=C(\N)c1ccccn1 | 102% | 94.5% (inactive) | 102% (inactive) | 119% (inactive) | 100% (inactive) | 2.67% (inactive) | 97.8% | 100% | -1.04% (inactive) | -4.92% (inactive) |
| Cc1c(NC(=O)C(C)OC(=O)C(NC(=O)c2ccco2)C(C)C)c(=O)n(-c2ccccc2)n1C (stereo not given) | 91% | 91.5% (inactive) | 91% (inactive) | 90.9% (inactive) | 91.5% (inactive) | 5.67% (inactive) | 85.8% | 91.5% | -6.89% (inactive) | -5.5% (inactive) |
| O=C1CC(c2cccc(Cl)c2)Cc2nc(N3CCN(c4ccccc4)CC3)ncc21 (stereo not given) | 88% | 118% (inactive) | 88% (inactive) | 95.7% (inactive) | 91.3% (inactive) | -0.02% (inactive) | 91.3% | 91.3% | 1.3% (inactive) | 2.67% (inactive) |
| O=C(Cn1cnc2c(nnn2Cc2ccc(Cl)cc2)c1=O)NCC1CCCO1 (stereo not given) | 120% | 78% (inactive) | 120% (inactive) | 101% (inactive) | 106% (inactive) | 10.8% (inactive) | 94.7% | 106% | -10.1% (inactive) | -1.27% (inactive) |
| Cc1cc2c(s1)c1cnn(CC(=O)NCCc3ccccc3)c(=O)c1n2C | 120% | 98.5% (inactive) | 120% (inactive) | 118% (inactive) | 87.1% (inactive) | 5.06% (inactive) | 82% | 87.1% | -5.81% (inactive) | -3.5% (inactive) |
| CCc1nnc(NC(=O)c2ccc(S(=O)(=O)NCC(C)C)cc2)s1 | 92.5% | 89% (inactive) | 92.5% (inactive) | 100% (inactive) | 98.3% (inactive) | 1.11% (inactive) | 97.2% | 98.3% | -5.95% (inactive) | 0.16% (inactive) |
| O=C(CN1CCOCC1)N1CCCc2c1c(=O)oc1ccc(OCc3ccccc3)cc21 | 82% | 99.5% (inactive) | 82% (inactive) | 94.8% (inactive) | 77.2% (inactive) | 4.61% (inactive) | 72.6% | 77.2% | -5.07% (inactive) | -4.1% (inactive) |
| CC1CCCCC1NC(=O)c1ccc(N2CCCC2=O)cc1 (stereo not given) | 112% | 106% (inactive) | 112% (inactive) | 111% (inactive) | 90.3% (inactive) | 7.01% (inactive) | 83.2% | 90.3% | -2.21% (inactive) | 2.79% (inactive) |
| O=C(CN1C(=O)C2CC=C(Cl)CC2C1=O)Nc1ccc(C(=O)O)cc1 (stereo not given) | 127% | 101% (inactive) | 127% (inactive) | 99.1% (inactive) | 94.7% (inactive) | -0.64% (inactive) | 95.4% | 94.7% | -3.55% (inactive) | -0.16% (inactive) |
| Cc1c(C(=O)NCCC2=CCCCC2)oc2ccc(S(=O)(=O)N3CCC4(CC3)OCCO4)cc12 | 94.5% | 104% (inactive) | 94.5% (inactive) | 49.1% (inactive) | 48.1% (active) | -4.29% (inactive) | 52.4% | 48.1% | -10.8% (inactive) | -11.5% (inactive) |

From PubChem BioAssay
